Screening data as filed in PubChem BioAssay.
Hits are enriched below; roughly 3.1% of the tested compounds scored in any of these assays.
PHOSPHO1 block – PHOSPHO1 (human) inhibition; Q8TCT1; recombinant PHOSPHO1, absorbance phosphatase assay; inhibition, % at 13.3 µM; hit rate 1.1% among 290,000; AID 1565; in the data active = inhibition above about 60%
UBC9 SUMO inh – blocks human SUMOylation mediated by UBC9; HTRF SUMOylation assay, SAE1/SAE2 + UBC9, in vitro; AID 2006; inhibition, % at 35 µM; hit rate 0.36% among 290,000; P63279; in the data active = inhibition above about 50%, passing the limit was not always enough
Target sequence (P63279 whole entry, looked up): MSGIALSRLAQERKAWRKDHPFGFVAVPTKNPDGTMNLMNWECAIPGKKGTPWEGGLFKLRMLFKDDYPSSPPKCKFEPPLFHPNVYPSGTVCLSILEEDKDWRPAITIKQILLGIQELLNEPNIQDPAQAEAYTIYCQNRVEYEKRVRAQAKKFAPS
NS3 helicase inh – inhibitors of Hepatitis C virus NS3 helicase. NS3 helicase DNA unwinding, Cy5 molecular beacon fluorescence. inhibition, % at 10.9 µM. hit rate 0.56% among 290,000;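 active = inhibition above the mean of all tested compounds plus 3 SD, set per campaign, cut at about 35% in these data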
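System: Hepatitis C virus NS3 helicase domain fragment enzyme | Reagent: Annealed dual-labelled DNA beacon duplex, ATP-started | Compound dosing: 10.9 µM single point, 0.8% DMSO | Incubation: 1 h reaction at 25 °C, ATP-initiated | Technique: Cy5 fluorescence | Evaluation: Percent inhibition from t60/t0 fluorescence ratio | Benchmarks: Low DMSO, high thioflavine S at 110 µM | Replication: Singlicate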
VIM-2 inh – inhibitors of Pseudomonas aeruginosa VIM-2 metallo-beta-lactamase; purified VIM-2, nitrocefin hydrolysis, epi-absorbance fluorescence; inhibition, % at 5.6 µM; hit rate 0.89% among 290,000; AID 1527;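 active = inhibition above the mean of all tested compounds plus 3 SD, cutoff set per screening run, cut at about 7.5% in these data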;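 also: red hydrolysis product quenches plate fluorescence so inhibitors raise well fluorescence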
core dimer inh – blocks dimerization of HCV core protein; inhibition, % at 5 µM; AID 1899; hit rate 0.33% among 300,000; TR-FRET GST/Flag-core106 dimerization, 1536-well;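 active = inhibition above the mean of all tested compounds plus 3 SD, set per screening campaign, cut at about 45% in these data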
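System: GST/Flag-tagged HCV core106 proteins. Incubation: compound-protein-antibody incubation 4 h at 22.5 °C. Technique: HTRF with 340 nm excitation, 617/671 nm emission. Medium: KF-containing HEPES buffer, pH 7.45, DTT, CHAPS, BSA. Read-out: inhibition (%) from 671 over 617 nm ratio. Also added: Eu(K)-anti-GST 90 ng/mL plus XL665-anti-Flag 1 µg/mL.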
IMP-1 inhibitor – blocks Pseudomonas aeruginosa IMP-1 metallo-beta-lactamase; inhibition, % at 5.6 µM; hit rate 0.45% among 290,000; purified IMP-1, nitrocefin hydrolysis, epi-absorbance fluorescence;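 active = inhibition above the mean plus 3 SD of all compounds in the same screening run, cut at about 4.5% in these data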
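Assay system: purified IMP-1; Quantity: IMP-1 0.2 nM before substrate addition; Medium: HEPES buffer pH 7.1 with ZnSO4 and Brij 35; Incubation: 15 min enzyme–compound preincubation, then 25 min nitrocefin reaction, 25 °C; Signal: fluorescence quenching readout, ex 480/em 530 nm; Controls: DMSO with and without IMP-1; Repeats: singlicate testing.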
VIM-2 inh confirm – VIM-2 inhibition, confirmation assay. inhibition, % at 5.6 µM. purified VIM-2 enzyme, nitrocefin absorbance. shares compounds with IMP-1 inhibitor. hit rate 73% among 200. AID 1860; in the data active = inhibition above about 8%
TEM-1 counter – blocks E. coli TEM-1 beta-lactamase, VIM-2 IMP-1 counter-screen; shares compounds with IMP-1 inhibitor; nitrocefin absorbance inhibition; inhibition, % at 5.6 µM; hit rate 50% among 200; in the data active = inhibition above about 0.66%
Target sequence (P62593 whole entry, looked up): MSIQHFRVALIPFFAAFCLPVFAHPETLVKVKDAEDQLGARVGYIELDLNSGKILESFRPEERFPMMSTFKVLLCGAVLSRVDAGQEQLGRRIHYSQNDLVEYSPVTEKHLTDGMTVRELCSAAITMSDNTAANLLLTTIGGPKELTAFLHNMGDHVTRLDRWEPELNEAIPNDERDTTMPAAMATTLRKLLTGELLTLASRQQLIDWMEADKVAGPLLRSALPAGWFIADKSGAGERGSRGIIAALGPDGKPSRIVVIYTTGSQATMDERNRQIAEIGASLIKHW
IMP-1 confirm – confirmation of P. aeruginosa IMP-1 metallo-beta-lactamase inhibitors. shares compounds with IMP-1 inhibitor. purified IMP-1 enzyme, absorbance substrate hydrolysis. inhibition, % at 5.6 µM. hit rate 60% among 200. AID 2189; in the data active = inhibition above about 4.9%
Hits are given with their value; – = inactive; · = no result given.

SMILES	PHOSPHO1 block	UBC9 SUMO inh	NS3 helicase inh	VIM-2 inh	core dimer inh	IMP-1 inhibitor	VIM-2 inh confirm	TEM-1 counter	IMP-1 confirm
CN(c1ccccc1)S(=O)(=O)c1nnc(NC(=O)c2ccco2)s1	–	–	–	–	–	–	·	·	·
Cc1n[nH]c(C)c1N1C(=O)c2cccc3c(N4CCCCCC4)ccc(c23)C1=O	–	–	–	20	–	16	27	21	9.3
Cc1ccc(CN2CCN(C(=O)C3CCCO3)CC2)cc1 (stereo unspecified)	–	–	–	–	–	–	·	·	·
CC(C)N1CCc2c(sc(NC(=O)c3ccc4ccccc4c3)c2C(N)=O)C1	–	–	–	–	–	–	·	·	·
Cc1cccn2c(=O)c3cc(C(=O)NC4CCCCC4)c(=N)n(Cc4ccccc4)c3nc12	–	–	–	–	–	–	·	·	·
O=C(Nc1ccc(Oc2ccc(C(=O)O)c(C(=O)O)c2)cc1)c1cccs1	–	–	–	21	–	5.4	25	–	–
Cc1nn(C)cc1S(=O)(=O)Nc1ccc(C(F)(F)F)cc1	–	–	–	–	–	–	·	·	·
Cc1cc2nc3c(=O)[nH]c(=O)[nH]c3nc2c([N+](=O)[O-])c1N	–	76	–	12	·	12	11	20	–
COc1ccc(N=Nc2nc3cc(Br)c(Br)cc3n2C)c(OC)c1	72	–	–	10	–	9.3	–	5.6	–
COc1cccc(C2Nc3ccc4ccccc4c3C3=C2C(=O)CC(C)(C)C3)c1OCC(=O)O (stereo unspecified)	–	–	–	9.5	–	11	8.1	–	–
CCOC(=O)NC(=O)C(/C=N/c1sccc1C(=O)OC)=C(\C)O	–	–	–	7.8	–	8.6	10	–	–
CCN(CC)c1ccc(-c2nn3c(-c4n[nH]c5c4CCC5)nnc3s2)cc1	–	–	–	–	–	–	·	·	·
c1ccc(-c2nc(CSc3nnnn3-c3ccccc3)cs2)cc1	–	–	–	–	–	–	·	·	·
CCOc1ccccc1N1CCN(C(=O)c2c(-c3c(F)cccc3Cl)noc2C)CC1	–	–	–	–	–	–	·	·	·
CC1(c2ccccc2Cl)NC(=O)N(CC(=O)NCc2ccco2)C1=O (stereo unspecified)	–	–	–	–	–	–	·	·	·
O=C(CSc1nc2ccccc2[nH]1)NCc1ccc(F)cc1	–	–	–	–	–	–	·	·	·
Cc1cccc(-n2ccnc2SCC(=O)Nc2ccc3c(c2)OCCO3)c1	–	–	–	–	–	–	·	·	·
COc1cc(F)c(S(=O)(=O)N2CCOc3ccccc32)cc1OC	–	–	–	–	–	–	·	·	·
O=C(O)c1c(C(=O)O)c(-c2ccc(Cl)c(Cl)c2)n2c1CSC2	·	–	–	57	–	4.9	55	–	–
CCOCCCNC(=O)c1cc2c(=O)n3cccc(C)c3nc2n1C	–	–	·	·	–	·	·	·	·
COc1ccc(NC(=S)Nc2ccccc2OC)c(OC)c1	–	–	–	–	–	–	·	·	·
COc1cc(C(=O)Nc2cccc(-n3cnnn3)c2)cc(OC)c1OC	–	–	–	–	–	–	·	·	·
Cc1ccc(NC(=O)CSc2nnc3c(n2)[nH]c2ccccc23)cc1	–	–	–	–	–	–	·	·	·
O=C(NCCn1cccn1)C1CCC(=O)N(CCc2ccc(Cl)cc2)C1 (stereo unspecified)	–	–	–	–	–	–	·	·	·
O=c1c2c3c(sc2n(CCN2CCCC2)c(=O)n1Cc1ccco1)CCCCC3	–	–	–	–	–	–	·	·	·
SMILES	PHOSPHO1 block	UBC9 SUMO inh	NS3 helicase inh	VIM-2 inh	core dimer inh	IMP-1 inhibitor	VIM-2 inh confirm	TEM-1 counter	IMP-1 confirm
N#CC(C#N)=C1C=C2C=C(N3CCOCC3)CCC2CC1 (stereo unspecified)	–	–	–	20	·	17	64	76	60
CN1CCN(C2=CC3=CC(=C(C#N)C#N)CCC3CC2)CC1 (stereo unspecified)	–	–	–	58	·	67	62	66	63
CC(=O)Nc1sc2c(c1-c1nc3ccccc3s1)CCN(C(C)C)C2	–	–	–	18	–	4.5	15	–	–
N#CC(C#N)=C1C=C2C=C(N3CCCCCC3)CCC2CC1 (stereo unspecified)	–	–	–	38	·	38	64	92	58
NC(=S)c1cc2ccc(O)cc2oc1=O	–	–	–	–	·	4.5	–	–	–
CCN1CCN(C2=CC3=CC(=C(C#N)C#N)CCC3CC2)CC1 (stereo unspecified)	–	–	–	55	·	72	62	67	58
Cc1cccn2c(=O)c3cc(C(=O)NCCCn4ccnc4)n(C)c3nc12	–	–	–	10	–	23	32	–	–
CCCCCCn1c(SCCN2CCOCC2)nc2c1c(=O)[nH]c(=O)n2C	–	–	–	–	–	–	·	·	·
